Data set [1] is described as follows: Distribution coefficient, log D of the compound. Type of data set: physicochemical. Particulars: octanol/water; call rule not given here. The method, boiled down: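 Calculated at pH 7.4 by ACD software. Experimental values came from RP-HPLC on a C18 column at 25 °C and 0.30 mL/min, using 10 mM ammonium acetate pH 7.4 versus acetonitrile (5→98% over 30 min). Injection was 2 µL of a 1 mM DMSO solution with diode-array detection. Retention time was calibrated against six reference compounds.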

The target of data set [2] is T1, Neuropeptide Y receptor type 1 (Homo sapiens) (UniProt P25929).
T1 sequence (whole entry): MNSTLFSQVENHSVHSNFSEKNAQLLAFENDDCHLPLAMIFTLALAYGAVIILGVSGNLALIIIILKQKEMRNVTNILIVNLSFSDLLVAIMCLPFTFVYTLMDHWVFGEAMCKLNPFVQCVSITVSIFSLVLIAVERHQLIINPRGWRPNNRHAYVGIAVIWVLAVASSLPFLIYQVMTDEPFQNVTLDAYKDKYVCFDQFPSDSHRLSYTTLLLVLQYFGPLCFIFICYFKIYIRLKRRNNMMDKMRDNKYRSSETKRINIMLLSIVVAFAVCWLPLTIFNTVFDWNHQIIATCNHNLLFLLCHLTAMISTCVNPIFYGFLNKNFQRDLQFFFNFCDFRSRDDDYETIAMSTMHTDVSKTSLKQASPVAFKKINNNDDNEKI
Put plainly: Antagonist activity at NPY1 receptor in human HEL cells assessed as inhibition of NPY-induced calcium mobilization by Fura-2 assay. The format is functional, cell-based. (A change in cytosolic calcium serves as a functional read-out for many receptors and channels.)

The target in data set [3] is T2, Neuropeptide Y receptor type 1 (Homo sapiens, UniProt P25929).
T2 sequence (P25929 whole entry): T1 sequence (whole entry)
Briefly: Displacement of [3H]UR-MK114 from NPY1 receptor in human SK-N-MC cells. Type of data set: cell-based. The method, boiled down:
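Data were fitted with four-parameter sigmoidal curves. IC50 was converted to Ki by Cheng–Prusoff using the radioligand KD. Mean ± SEM of two or three independent experiments. Assay period from solution preparation to read-out was 60–90 min.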

The logD is the decadic logarithm of the distribution of all forms, ionised or not, between an organic phase and buffer at a given pH. The term Kb denotes the affinity of an antagonist, worked out from how it opposes an agonist. The term Ki denotes a dissociation constant, usually derived from enzyme kinetics or from competition with a known ligand.

As for `CCC(=O)NCCNCCNC(=O)CCC(=O)NC(=N)NCCC[C@@H](NC(=O)C(c1ccccc1)c1ccccc1)C(=O)NCc1ccc(O)cc1`, in data set [1] (read-out: logD), the logD was -0.6.
In the case of `N=C(NCCC[C@@H](NC(=O)C(c1ccccc1)c1ccccc1)C(=O)NCc1ccc(O)cc1)NC(=O)CCCCCCC(=O)NCCC(=O)O`, the antagonist dissociation constant (Kb) in data set [2] was determined as 450 nM.
The same measure, in the same setting: next, `CC(=O)OC[C@@H](OC(C)=O)[C@@H](OC(C)=O)[C@H](OC(C)=O)[C@@H](OC(C)=O)C(=O)NC(=N)NCCC[C@@H](NC(=O)C(c1ccccc1)c1ccccc1)C(=O)NCc1ccc(O)cc1`: 110 nM.
Take `CCCCCCCCCCCCCCCC(=O)NC(N)=NCCC[C@@H](NC(=O)C(c1ccccc1)c1ccccc1)C(=O)NCc1ccc(O)cc1`: the Ki in data set [3] (read-out: Ki) came out at 460 nM. This molecule yielded a logD in data set [1] of 9.4.
Turning to `N=C(N)NCCNC(=O)CCC(=O)NC(=N)NCCC[C@@H](NC(=O)C(c1ccccc1)c1ccccc1)C(=O)NCc1ccc(O)cc1`, in data set [1] (read-out: logD), the pH-dependent lipophilicity (logD) is -1.4.
With `CC(=O)OC[C@@H](OC(C)=O)[C@@H](OC(C)=O)[C@H](OC(C)=O)[C@@H](OC(C)=O)C(=O)NC(N)=NCCC[C@@H](NC(=O)C(c1ccccc1)c1ccccc1)C(=O)NCc1ccc(O)cc1`, in data set [3] (read-out: Ki), the Ki was determined as 83 nM. In addition, the logD in data set [1] (read-out: logD) worked out at 3.5.
For `N=C(NCCC[C@@H](NC(=O)C(c1ccccc1)c1ccccc1)C(=O)NCc1ccc(O)cc1)NC(=O)COCCOCCOCC(=O)NCCNC(=O)c1ccc2ccc3cccc4ccc1c2c34`, in that order: 59 nM and 6.
Regarding `N=C(NCCC[C@@H](NC(=O)C(c1ccccc1)c1ccccc1)C(=O)NCc1ccc(O)cc1)NC(=O)CCC(=O)OC[C@H]1O[C@@H](O)[C@H](O)[C@@H](O)[C@H]1O`, in data set [2], the Kb stood at 510 nM. The Ki in data set [3] (read-out: Ki) was determined as 41 nM. Moreover, the logD in data set [1] (read-out: logD) stood at 0.9.
In the case of `N=C(NCCC[C@@H](NC(=O)C(c1ccccc1)c1ccccc1)C(=O)NCc1ccc(O)cc1)NC(=O)CCC(=O)NCCNCCN`, the logD in data set [1] (read-out: logD) is -1.8.
In the case of `N=C(N)NCCCCCC(=O)NC(=N)NCCC[C@@H](NC(=O)C(c1ccccc1)c1ccccc1)C(=O)NCc1ccc(O)cc1`, in data set [2], the antagonist dissociation constant (Kb) came out at 18 nM. Besides, the Ki in data set [3] (read-out: Ki) turned out to be 51 nM. Moreover, in data set [1] (read-out: logD), the logD is -0.3.
`COC(=O)CCCCCCC(=O)NC(=N)NCCC[C@@H](NC(=O)C(c1ccccc1)c1ccccc1)C(=O)NCc1ccc(O)cc1`: the Kb in data set [2] is 0.06 nM.
For `N=C(NCCC[C@@H](NC(=O)C(c1ccccc1)c1ccccc1)C(=O)NCc1ccc(O)cc1)NC(=O)CCCCCCC(=O)NCCC(=O)OCc1ccccc1`, the Kb in data set [2] was 1.1 nM. Also, in data set [3] (read-out: Ki), the Ki was determined as 40 nM. For the same molecule, the pH-dependent lipophilicity (logD) in data set [1] (read-out: logD) stood at 4.6.
On to `COC(=O)CCCCCCC(=O)NC(N)=NCCC[C@@H](NC(=O)C(c1ccccc1)c1ccccc1)C(=O)NCc1ccc(O)cc1`, for which the inhibitory constant (Ki) in data set [3] (read-out: Ki) is 0.9 nM. The log distribution coefficient (logD) in data set [1] (read-out: logD) amounted to 3.9.
As for `N=C(NCCC[C@@H](NC(=O)C(c1ccccc1)c1ccccc1)C(=O)NCc1ccc(O)cc1)NC(=O)c1ccc2ccc3cccc4ccc1c2c34`, the inhibition constant (Ki) entry in data set [3] (sk-n-mc) was “Not Active”. The logD in data set [1] (read-out: logD) worked out at 7.2.
Turning to `N=C(NCCC[C@@H](NC(=O)C(c1ccccc1)c1ccccc1)C(=O)NCc1ccc(O)cc1)NC(=O)CCCn1cc(CO)nn1`, in data set [2], the Kb was determined as 0.4 nM. Besides, in data set [3] (read-out: Ki), the Ki is 3 nM. The pH-dependent lipophilicity (logD) in data set [1] (read-out: logD) was found to be 1.8.
`NCc1cn(CCCC(=O)NC(N)=NCCC[C@@H](NC(=O)C(c2ccccc2)c2ccccc2)C(=O)NCc2ccc(O)cc2)nn1`: the Ki in data set [3] (read-out: Ki) came out at 6.7 nM. Moreover, the pH-dependent lipophilicity (logD) in data set [1] (read-out: logD) stood at 1.7.
Regarding `N=C(NCCC[C@@H](NC(=O)C(c1ccccc1)c1ccccc1)C(=O)NCc1ccc(O)cc1)NC(=O)CCC(=O)NCCNC(=O)c1ccc(F)cc1`, the pH-dependent lipophilicity (logD) in data set [1] (read-out: logD) was 3.5.
In the case of `CCCCCCCCCCCCC#CC#CCCCCCCCCC(=O)NC(=N)NCCC[C@@H](NC(=O)C(c1ccccc1)c1ccccc1)C(=O)NCc1ccc(O)cc1`, the Kb in data set [2] stood at 140 nM. Besides, in data set [3] (read-out: Ki), the Ki was determined as 1500 nM.
Consider `NC(=NCCC[C@@H](NC(=O)C(c1ccccc1)c1ccccc1)C(=O)NCc1ccc(O)cc1)NC(=O)CCCCCCC(=O)NCCC(=O)O`, for which the inhibition constant Ki in data set [3] (read-out: Ki) came to 73 nM. Besides, the logD in data set [1] (read-out: logD) stood at 0.7.
Turning to `N=C(NCCC[C@@H](NC(=O)C(c1ccccc1)c1ccccc1)C(=O)NCc1ccc(O)cc1)NC(=O)CCCn1cc(CN)nn1`, the Kb in data set [2] came out at 14 nM.
Same read-out and setting: next, `COC(=O)CCNC(=O)CCCCCCC(=O)NC(=N)NCCC[C@@H](NC(=O)C(c1ccccc1)c1ccccc1)C(=O)NCc1ccc(O)cc1`: 170 nM; `CCCCCCCCCCCCCCCC(=O)NC(=N)NCCC[C@@H](NC(=O)C(c1ccccc1)c1ccccc1)C(=O)NCc1ccc(O)cc1`: 170 nM.
In the case of `N=C(N)NCCC[C@@H](NC(=O)C(c1ccccc1)c1ccccc1)C(=O)NCc1ccc(O)cc1`, the log distribution coefficient (logD) in data set [1] (read-out: logD) worked out at 0.7.
Still for that read-out and setting: the result for `N=C(NCCC[C@@H](NC(=O)C(c1ccccc1)c1ccccc1)C(=O)NCc1ccc(O)cc1)NC(=O)CCC(=O)NCCN` reads -1.3.
In the case of `N=C(NCCC[C@@H](NC(=O)C(c1ccccc1)c1ccccc1)C(=O)NCc1ccc(O)cc1)NC(=O)CCCc1ccc2ccc3cccc4ccc1c2c34`, the Ki in data set [3] (read-out: Ki) is 270 nM. Besides, the logD in data set [1] (read-out: logD) was 7.6.
On to `N=C(NCCC[C@@H](NC(=O)C(c1ccccc1)c1ccccc1)C(=O)NCc1ccc(O)cc1)NC(=O)CCCCCCC(=O)NCCN`, for which the Kb in data set [2] stood at 230 nM. Also, the inhibition constant Ki in data set [3] (read-out: Ki) was 130 nM. Besides, the pH-dependent lipophilicity (logD) in data set [1] (read-out: logD) is -0.3.
As to `COC(=O)CCNC(=O)CCCCCCC(=O)NC(N)=NCCC[C@@H](NC(=O)C(c1ccccc1)c1ccccc1)C(=O)NCc1ccc(O)cc1`, the Ki in data set [3] (read-out: Ki) is 260 nM. Further, the logD in data set [1] (read-out: logD) came to 2.9.
